SMILES strings stand for the structures.

These results are taken from ChEMBL document CHEMBL4513216, “Probing the Open Global Health Chemical Diversity Library for Multistage-Active Starting Points for Next-Generation Antimalarials” (ACS Infect Dis, 2020).

The nature of the data set: Toxicity liver stage against HepG2, at 10uM. The class given is cell-based. Also noted: test concentration 10 uM, cell line HepG2-A16-CD81EGFP. The note with it: human, HepG2-A16-CD81EGFP cells; read-out: INHIBITION
The method, boiled down: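 Uninfected HepG2-A16-CD81EGFP cells, 3 × 10^3 per well, 1536-well, plated on prespotted compound at 10 μM final, parasite-free screening media added to match infected plates; puromycin 10 μM positive, DMSO 0.5% negative; run in parallel with 48 h PbLuc assay at 37 °C, 5% CO2; viability by CellTiter-Glo luminescence, normalized to controls.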
`c1cncc(CNCCc2cccs2)c1`: the cytotoxicity at 10 µM was -5.68%.
Then `COc1ccc(C[C@H]2CN(C(=O)c3cc(C)no3)CC[C@H]2OC)cc1`, with 6%.
In the case of `O=C(Nc1cnccn1)[C@@H]1COC[C@H]2CN(c3ncc(F)cn3)C[C@H]21`, the cytotoxicity at 10 µM was -11.7%.
In the case of `CN(Cc1ccncc1)C1CCC[C@@H]2CN(c3ncccn3)C[C@H]12` (some centres undefined), the cytotoxicity at 10 µM is -3.21%.
As to `O=C([C@@H]1CC[C@@H]2[C@@H](CCN2Cc2ccncc2)O1)N1CCCCO1`, the cytotoxicity at 10 µM was -3.75%.
Regarding `Cc1ccc(N2CCCC3(COCCN(c4cnccn4)C3)C2)nn1` (centres undefined), the cytotoxicity at 10 µM is -139%.
For the molecule `COCCC(=O)N1CCC2(CCCN2Cc2ccccc2)C1` (centres undefined), the cytotoxicity at 10 µM turned out to be 10.4%.
Regarding `CC(C)OCCCNC(=O)CC1(Cn2cnnn2)CCCCC1`, the cytotoxicity at 10 µM came out at 9.18%.
As for `COc1ccc(Cl)cc1CNCCCn1ccnc1`, the cytotoxicity at 10 µM is 8.32%.
Consider `COCCNC(=O)C1CCCN(c2ccc3nncn3n2)C1` (centres undefined), for which the cytotoxicity at 10 µM was -0.302%.
`Cc1nc(N2CCCC2)nc2c1CCN(C(=O)CC1CC1)CC2`: the cytotoxicity at 10 µM is -9.6%.
For `Cn1nc(C(=O)NC2CCCC2)cc1NC(=O)C1CC1`, the cytotoxicity at 10 µM was 0.754%.
Turning to `CC1CCCN(C(=O)c2ccc(-c3ccco3)o2)C1` (centres undefined), the cytotoxicity at 10 µM worked out at 4.23%.
As for `Cc1nn(C)c(C)c1-c1cnc(CC2CCNC2)cn1` (centres undefined), the cytotoxicity at 10 µM was -8.41%.
As for `Cc1sc2c(C3CCCN(S(C)(=O)=O)C3)nc(C)n2c1C` (centres undefined), the cytotoxicity at 10 µM was -33%.
Next, `c1cncc(CN2CCCC(c3nnc(-c4cnccn4)o3)C2)c1` (centres undefined): -7.36%.
`O=C(c1cc(C2CCCCN2C(=O)C2CCC2)n[nH]1)N1CCOCC1` (centres undefined): the cytotoxicity at 10 µM is -14%.
For the molecule `COCC(=O)N1CCC(c2n[nH]c3nccnc23)CC1`, the cytotoxicity at 10 µM was -8.38%.
Then `O=C(CCNc1ccc(Br)cn1)NCc1ccncc1`, with -0.222%; and `Cc1c(C(=O)N(C)CC(F)(F)F)nnn1-c1ccccc1Cl`, with -1.58%; and `CC(NS(=O)(=O)N(C)C)c1cccc(-n2cccn2)c1` (centres undefined), with -1.46%.
Next, `COc1ccccc1CCNC(=O)NCC(=O)Nc1cccnc1`: -15.2%.
Turning to `O=C(NCC(O)c1cccc(F)c1)c1sccc1OC(F)F` (centres undefined), the cytotoxicity at 10 µM is 0.547%.
With `CC(C)Cn1cnc(S(=O)(=O)Nc2cccnc2-n2cccn2)c1`, the cytotoxicity at 10 µM is -1.75%.
As to `CNC(=O)CN1CCC(CN(C)Cc2ccncc2Cl)CC1`, the cytotoxicity at 10 µM is -2.87%.
In the case of `NC(=O)c1cn(CC2CCC2)c(C2CC2)n1`, the cytotoxicity at 10 µM was found to be 12.8%.
For `CCc1noc(C(C)N2CCC(NS(=O)(=O)c3ccccc3)CC2)n1` (centres undefined), the cytotoxicity at 10 µM amounted to 7.87%.
For the molecule `NC(=O)C(NCc1ccc(Cl)s1)c1ccccc1` (centres undefined), the cytotoxicity at 10 µM amounted to 2.8%.
With `N#CCCN(CC1CC1)S(=O)(=O)c1cccc(Cl)c1`, the cytotoxicity at 10 µM worked out at 9.09%.
Then `Cc1ccc(-c2cc(CNC(=O)NC3CCCCNC3=O)on2)cc1` (centres undefined), with -145%; and `Cc1cc(CN(C2CC2)C(C)C(C)C)on1` (centres undefined), with -0.212%; and `Cc1cc(Cn2cc(C#N)c(=O)c3ccccc32)on1`, with 8.83%.
Turning to `CCOc1ccc2cc(C(=O)NCCNc3ccc(C)nn3)[nH]c2c1`, the cytotoxicity at 10 µM worked out at 1.64%.
As to `O=C(NC1CCS(=O)(=O)c2ccccc21)c1sccc1C1CC1` (centres undefined), the cytotoxicity at 10 µM is 3.63%.
As for `CCOc1cc(F)ccc1NC(=O)N(C(C)CS(C)(=O)=O)C1CC1` (centres undefined), the cytotoxicity at 10 µM turned out to be 4.11%.
In the case of `Cc1ccc(S(=O)(=O)N2CC(C)Oc3ncccc32)c(F)c1` (centres undefined), the cytotoxicity at 10 µM amounted to 3.43%.
Then `CC1CCN(C(=O)c2ccc(N(C)Cc3cnn(C)c3)nc2)CC1`, with -13.8%; and `CS(=O)(=O)NC1CCN(C(=O)c2ccc(F)cc2)CC1`, with 2.3%.
Consider `O=C(CCc1ccccc1)N1CCN(C(=O)c2ccc[nH]2)CC1`, for which the cytotoxicity at 10 µM was -5.04%.
With `CN(CCC(=O)NC1CC1)Cc1ccc(Cl)s1`, the cytotoxicity at 10 µM was 7.83%.
Consider `COc1ccc(NC(=O)NC(C)c2nc[nH]n2)cc1Cl` (centres undefined), for which the cytotoxicity at 10 µM came to 0.0264%.
`CN(Cc1cnn(C)c1)C(=O)NCC1CCS(=O)(=O)C1` (centres undefined): the cytotoxicity at 10 µM came out at 10.3%.
Then `Cc1n[nH]c(C2CN(C(=O)CCCn3cccn3)CCO2)n1` (centres undefined), with -0.138%; and `N#CC1(C(=O)NCc2ccc(F)cc2)CCCC1`, with 7.57%; and `COCCN1CC(C(=O)Nc2ccc3c(c2)CCC(=O)N3C)CC1=O` (centres undefined), with 6.18%.
Next, `CN(Cc1nc2ccsc2c(=O)[nH]1)CC1CCCCC1`: -1.05%; `CCC1CN(CC(=O)NCCOC)CCO1` (centres undefined): -12.9%; `CC(C)(CCS(C)(=O)=O)CNC(=O)NC1CCCC1(C)C` (centres undefined): 6.7%.
In the case of `Fc1ccc(-c2cnc(CNC3CCc4ncnn4C3)o2)cc1` (centres undefined), the cytotoxicity at 10 µM was -0.174%.
Next, `CC(C)CCNc1nnc(C(C)C)s1`: -10.6%; `CN(C)S(=O)(=O)NCC1CCN(Cc2ccccc2F)CC1`: -0.768%.
With `CN(C)C1(CNC(=O)Cc2ccc(F)cc2)CCOCC1`, the cytotoxicity at 10 µM was determined as 6.03%.
Consider `O=C(NCCc1nncn1C1CC1)c1cc2ccccn2c1`, for which the cytotoxicity at 10 µM was -1.87%.
`Cc1ccc2nc(NCCN3CCOCC3)n(C)c(=O)c2c1`: the cytotoxicity at 10 µM came to 9.26%.
On to `COc1ccc(F)c(NCc2ccc(C(=O)N(C)C)[nH]2)c1`, for which the cytotoxicity at 10 µM turned out to be 7.31%.
For `Cc1cc(C)c2[nH]c(C(=O)NCCN3CCCC3=O)c(C)c2c1`, the cytotoxicity at 10 µM is 2.49%.
Consider `CC(C)c1nccc(-c2nccn2CCN(C)S(C)(=O)=O)n1`, for which the cytotoxicity at 10 µM amounted to 7.53%.
Consider `Cc1ccsc1[C@@H]1CCN(C(=O)Cc2ccc(O)cc2)C[C@H]1O`, for which the cytotoxicity at 10 µM is -2.59%.
As for `CCCc1nc(CN(CC)Cc2ccc(S(C)(=O)=O)cc2)no1`, the cytotoxicity at 10 µM is -16.9%.
On to `CCC(C)N(Cc1ccsc1)C(=O)c1ccc2[nH]nnc2c1` (centres undefined), for which the cytotoxicity at 10 µM was 13.3%.
For the molecule `Cn1c(Cn2ccnc2)nnc1C1CCN(C(=O)c2ccncc2)CC1`, the cytotoxicity at 10 µM is -106%.
Turning to `CCc1ccccc1CN1CCN(Cc2ncc[nH]2)[C@H]2CS(=O)(=O)C[C@H]21`, the cytotoxicity at 10 µM was determined as 2.03%.
For `CC1=C(C(=O)NCCc2n[nH]c3c2CCCC3)C(C)NC(=O)N1` (centres undefined), the cytotoxicity at 10 µM was -3.51%.
On to `CN(C)CC1(O)CCCN(C(=O)Cn2nc3ccccc3n2)CC1` (centres undefined), for which the cytotoxicity at 10 µM was -8.14%.
On to `CCN(C(=O)c1c(Cl)cnn1CC)C(C)C(N)=O` (centres undefined), for which the cytotoxicity at 10 µM was -16.1%.
Take `CCCc1nc(C(=O)NCc2cccnc2-n2cncn2)cs1`: the cytotoxicity at 10 µM was -148%.
With `CCc1nn(C)c(Cl)c1CN(CC)Cc1cnn(CC)c1`, the cytotoxicity at 10 µM is 4.36%.
Next, `CN1CCN(S(=O)(=O)NCC2COc3ccccc3C2)CC1` (centres undefined): -3.33%; `CCCn1ncnc1C(C)NC(=O)C1CCN(C(C)C)CC1` (centres undefined): -139%; `O=C(NCCSc1cnn[nH]1)c1c[nH]nc1C1CCCCC1`: -5.03%.
Consider `Cc1nc(CCCN2CCOCC2)n(Cc2ccc(F)cc2)n1`, for which the cytotoxicity at 10 µM turned out to be 1.69%.
For `CCOc1ccccc1CN(C)C(=O)CN1C(=O)OC[C@@H]1C(C)C`, the cytotoxicity at 10 µM was -2.24%.
Regarding `CC[C@H]1CN(C(=O)CCn2c(C)cccc2=O)CC[C@@]1(C)O`, the cytotoxicity at 10 µM was determined as 8.51%.
Take `O=C(CCCc1ccc(F)cc1)N1C[C@@H](CN2CCOCC2)[C@@H](CO)C1`: the cytotoxicity at 10 µM was -11.8%.
Regarding `COCc1ccc(CNc2cncc(-n3cccn3)n2)cc1`, the cytotoxicity at 10 µM worked out at 6%.
As to `COc1ccc(Cl)cc1C(=O)NCCNc1cnccn1`, the cytotoxicity at 10 µM is -8.35%.
Next, `CC(Cc1ccco1)NC(=O)Nc1ccc(N(C)C)nc1` (centres undefined): -7.22%; `Cc1nc(C)n(CC2CCCN2CCc2ccncc2)n1` (centres undefined): -7.3%; `CCOCCN1CCN(Cc2csc(-c3cnn(C)c3)n2)CC1`: -4.95%.
Consider `COCCOc1ccc(NC(=O)C2CC(=O)N(C(C)C)C2)cn1` (centres undefined), for which the cytotoxicity at 10 µM was -17.6%.
As for `CCC(O)CN1CCN(C(=O)c2cccn2Cc2ccncc2)CC1` (centres undefined), the cytotoxicity at 10 µM is -13%.
Then `Cc1nc(CN(C)C2CCCN(c3cccnn3)C2)oc1C` (centres undefined), with -12.4%.
As to `OCC1CCCN1c1cc(NCc2cccc3cccnc23)ncn1` (centres undefined), the cytotoxicity at 10 µM was -15.6%.
In the case of `CC(C)CCc1nc(CNCC2CN(C)CCO2)cs1` (centres undefined), the cytotoxicity at 10 µM is -15.2%.
Then `CC(C)c1n[nH]c(C2CN(CCc3cccs3)CCO2)n1` (centres undefined), with -4.57%; and `Cc1ccc(C(=O)NC2CCN(C(=O)Nc3ccccn3)CC2)s1`, with -4.54%.
On to `CCCN1CCN(C(=O)Cc2nc(-c3ccco3)oc2C)CC1`, for which the cytotoxicity at 10 µM is -6.14%.
Turning to `NC(=O)C1CN(C(=O)Nc2ccccc2N2CCCCCC2)CCO1` (centres undefined), the cytotoxicity at 10 µM is -6.31%.
Then `Cc1ccc(CN[C@@H]2COC[C@H]2Cc2cc(C)no2)cc1`, with -23.2%.
Turning to `CC(C)N(C)Cc1cnc2n1CCN(Cc1cccc(F)c1)C2`, the cytotoxicity at 10 µM is -2.92%.
Take `COCCNC(=O)c1cc(-c2cc[nH]n2)n2ccccc12`: the cytotoxicity at 10 µM worked out at 10.4%.
For the molecule `O=C1CC2(CCN(Cc3ccccn3)C2)CN1c1cccnc1` (centres undefined), the cytotoxicity at 10 µM is -8.75%.
Next, `COc1ccc(C(NCc2ccc(C#N)cc2)C2CC2)cc1` (centres undefined): 7.18%; `CCn1nnc2c1C(COCCN(C)C)CN(Cc1ccc(C)s1)C2` (centres undefined): 4.44%.
Turning to `CN(C)C1CC2(CCN(C(=O)c3csnn3)CC2)c2ccccc21` (centres undefined), the cytotoxicity at 10 µM was -138%.
For `NC(C(=O)N1CCSc2ccccc2C1)c1ccccc1` (centres undefined), the cytotoxicity at 10 µM stood at 4.59%.
Then `c1csc(CN2Cc3nccn3CC(Cn3cncn3)C2)c1` (centres undefined), with -136%.
For the molecule `O=C1CCC2(CCN(Cc3ccc(F)cc3)CC2)N1CCN1CCCC1`, the cytotoxicity at 10 µM was -4.72%.
Next, `CCc1nccn1CC(=O)N1C[C@@H]2CC[C@H]1CN(c1ncccn1)C2`: -7.9%.
